The values that follow come from PMC4094378 (European journal of medicinal chemistry, 2014).

Entries after “also recorded” stand apart in the source; their conditions may differ.

Assay [1] has as its system U-937 (lymphoma) cells. As to conditions: read-out: IC50 U-937; ref [18],[19]; cited from earlier work.
Assay [2] deals with HeLa (cervical) cancer cells. As to conditions: read-out: IC50 HeLa (literature); ref [18],[19]; cited from earlier work.
Assay [3] relates to panel of seven human cancer cell lines. The assay is described as follows: Antiproliferative activity across the panel of seven cancer cell lines. Type of assay: cell-based. As to conditions: for IC50: Homo sapiens, read-out: IC50 range over the panel of cancer cell lines. An outline of the steps: (§1)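 Jurkat, CEM and SEM cells were grown in RPMI-1640, and HeLa, MCF-7, HT-29 and LoVo in DMEM, each with 10% FBS and penicillin/streptomycin. Wells got 8 × 10^3 cells and were preincubated 18 h at 37 °C in 5% CO2. Test compound from a 10 mM DMSO stock was diluted in medium (final DMSO ≤0.25%) and applied for 72 h. Read-out was MTT. IC50 is the concentration giving 50% inhibition of proliferation, from dose–response curves of ≥3 independent experiments, mean ± SE.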

For assay [4], the system named is Bovine brain tubulin. The experiment in a line: In vitro inhibition of tubulin polymerization. The format is biochemical. As to conditions: 10 μM purified tubulin, glutamate buffer, 30 °C. An outline of the steps: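 Tubulin was purified from bovine brain. Varying test-compound concentrations were preincubated with the tubulin at 30 °C, then cooled to 0 °C. GTP was added, the mixtures were moved to 0 °C cuvettes in a recording spectrophotometer and warmed to 30 °C, and assembly was followed turbidimetrically.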

The test system of assay [5] is LoVo cells. The assay is described as follows: Cell growth inhibitory activity. As to conditions: additional meta-methoxy. The format is cell-based, human. The procedure, abridged: as §1
For assay [6], the system named is Jurkat cells. The assay is described as follows: Cell growth inhibitory activity. As to conditions: additional meta-methoxy. The format is cell-based, human. An outline of the steps:
as §1

Assay [7] concerns PBMC not stimulated with PHA. The assay is described as follows: Cytotoxicity in resting PBMC. As to conditions: resting PBMC vs lymphoblastic cell lines. Type of assay: cell-based, human. An outline of the steps:
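PBMC from healthy donors were isolated on a Lymphoprep gradient, washed, and held overnight at 1.0 × 10^6 cells/mL in RPMI-1640 with 10% FBS. Non-adherent cells were resuspended at 5 × 10^5 cells/mL without PHA, given a range of test-compound concentrations for 72 h, and read by MTT. Values are mean ± SEM of three separate experiments.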

For assay [8], the system named is microtubule network in HeLa cells. The assay is described as follows: Immunofluorescence analysis of microtubule network. As to conditions: 2.5 or 5.0 μM, 24 h, anti-β-tubulin staining. Type of assay: cell-based, human. An outline of the steps:
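Untreated HeLa cells served as the control. After 24 h exposure, cells were fixed in cold 4% formaldehyde for 15 min. Staining used mouse monoclonal anti-β-tubulin (1:1000), then an Alexa-conjugated secondary antibody (1:2000), with DAPI (1:10,000) counterstain for nuclei. Cells were imaged by confocal microscopy at 20×.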

For assay [9], the system named is HeLa cells. The experiment in a line: Flow cytometric analysis of cell cycle distribution. The format is cell-based, human. As to conditions: 24 h; for effect on cell cycle progression: PI, concentration-dependent, reduction in S phase cells. The procedure, abridged:
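HeLa cells in exponential growth (2.5 × 10^5) were treated with a range of test-compound concentrations. Cells were collected, fixed in ice-cold 70% ethanol, and lysed in buffer containing RNase A and 0.1% Triton X-100. They were stained with propidium iodide for flow-cytometric DNA content, and the DNA histograms were analysed to give the percentage of cells in each phase.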

Assay [10] concerns HeLa cells. The experiment in a line: Annexin-V/PI apoptosis assay. As to conditions: 24 h, further increased after 48 h. Type of assay: cell-based, human.
For assay [11], the system named is HeLa cells. The experiment in a line: Cell viability with or without pan-caspase inhibitor z-VAD.fmk. The format is cell-based, human. As to conditions: compound 2.5 μM, z-VAD.fmk 100 μM, 48 h. The procedure, abridged: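 HeLa cells were exposed for 48 h to test compound with or without the pan-caspase inhibitor, and viability was recorded as a percentage. Data are means ± SEM of three independent experiments. Significance against compound-alone treatment was tested by Student's t-test. Final DMSO was ≤0.25%.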

Assay [12] relates to Bcl-2, Bax, Bak, Mcl-1 and Bid in HeLa cells. The assay is described as follows: Western blot of Bcl-2 family proteins. As to conditions: for Mcl-1 expression: 2.5 μM, especially at 48 h; for Bid expression: evident after 24 h at the lowest concentration used. The format is cell-based, human. The procedure, abridged: (§2)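 HeLa cultures were sampled at the indicated times and concentrations, washed twice in 0 °C PBS and lysed 30 min at 0 °C. Lysates were clarified at 15 000 × g (4 °C, 10 min) and protein was measured by BCA. Aliquots of 20 µg were run on 7.5–15% gradient SDS-PAGE and blotted to PVDF. Membranes were blocked at 4 °C, probed 2 h at room temperature with primary antibody, then 60 min with peroxidase-labelled secondary, and developed by ECL. Membranes were reprobed for β-actin as the loading control.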

The test system of assay [13] is γH2A.X in HeLa cells. The experiment in a line: Western blot of γH2A.X. As to conditions: 24 or 48 h treatment. Type of assay: cell-based, human. The procedure, abridged: as §2
(In general: Immunoblotting shows a protein as a band on a membrane.)

Assay [14] relates to HeLa cells. The experiment in a line: Cell viability. The format is cell-based, human. As to conditions: 2.5 μM, 48 h; BHA 10 μM, TOC 100 μM, NAC 100 μM, GSH 1 mM, DTT 1 mM.
The subject of assay [15] is HeLa cells. The experiment in a line: Intracellular GSH content. Type of assay: cell-based, human. As to conditions: 24 h, concentration-dependent; counteracted by NAC 100 μM.
Assay [16] has as its system HeLa cells. The assay is described as follows: ROS production by flow cytometry. Type of assay: cell-based, human. (A flow cytometer gives signals particle by particle.)
Assay [17] relates to HeLa cells. The experiment in a line: Mitochondrial membrane potential. The format is cell-based, human. As to conditions: JC-1, time course.
Assay [18] deals with murine leukemia L1210 cells. As to conditions: read-out: IC50 L1210; ref [21]; cited from earlier work.

One may read the IC50 as the concentration that inhibits the measured activity by half. As to `COc1cccc(/C=C/C(=O)Nc2cc(OC)c(OC)c(OC)c2)c1` [1a], the IC50 in assay [1] was 3000 nM; in assay [2], 11.3 µM.

With `COc1cc(NC(=O)/C=C/c2cccc(OCc3ccccc3)c2)cc(OC)c1OC` [1b, reference compound], the IC50 in assay [3] was 2200 to 21700 nM; in assay [1] it was 1800 nM. In assay [3] (across seven cell lines), the “fold more potent than 1a” value is listed as 1.5- to 12 fold.

In the case of `C=C(Br)C(=O)Nc1cccc(/C=C/C(=O)Nc2ccccc2)c1` [4a, N-{3-[(1E)-3-anilino-3-oxoprop-1-en-1-yl]phenyl}-2-bromoacrylamide], the IC50 in [3] is 190 to 27300 nM.

For `C=C(Br)C(=O)Nc1cccc(/C=C/C(=O)Nc2cccc3ccccc23)c1` [4b, 2-Bromo-N-(3-{(1E)-3-oxo-3-[(naphthalen-1-yl)amino]prop-1-en-1-yl}phenyl)-acrylamide], in assay [3], the IC50 was 680 to 6500 nM.

As to `C=C(Br)C(=O)Nc1cccc(/C=C/C(=O)Nc2cccc(F)c2)c1` [4d, 2-Bromo-N-(3-{(1E)-3-oxo-3-[(3-fluorophenyl)amino]prop-1-en-1-yl}phenyl)-acrylamide], the “fold enhancement of antiproliferative activity vs 4c” value in [3] (fluorine moved para to meta, six of seven cell lines, exception CEM) was 4–15 fold.

With `C=C(Br)C(=O)Nc1cccc(/C=C/C(=O)Nc2ccc(F)c(F)c2)c1` [4e, 2-Bromo-N-(3-{(1E)-3-oxo-3-[(3,4-difluorophenyl)amino]prop-1-en-1-yl}phenyl)-acrylamide], the “Concentration up to which tubulin assembly was not inhibited” value in [4] is > 20 µM. Further, in assay [3] (additional meta-fluorine, all cancer cell lines), the “fold increase of antiproliferative activity relative to 4c” value is 4–1300 fold.

Turning to `C=C(Br)C(=O)Nc1cccc(/C=C/C(=O)Nc2ccc(Cl)cc2)c1` [4f, 2-Bromo-N-(3-{(1E)-3-oxo-3-[(4-chlorophenyl)amino]prop-1-en-1-yl}phenyl)-acrylamide], in assay [3] (vs 4c), the “fold increase of antiproliferative activity, fluorine to chlorine” value is recorded as 2–30 fold.

As for `C=C(Br)C(=O)Nc1cccc(/C=C/C(=O)Nc2ccc(C)cc2)c1` [4g, 2-Bromo-N-(3-{(1E)-3-oxo-3-[(p-tolyl)amino]prop-1-en-1-yl}phenyl)-acrylamide], the “fold increase in potency vs 4f” value in [3] (chlorine replaced by methyl) is 2–10 fold.

As to `C=C(Br)C(=O)Nc1cccc(/C=C/C(=O)NCc2ccc(C)cc2)c1` [4h, 2-Bromo-N-(3-{(1E)-3-[(4-methylbenzyl)amino]-3-oxoprop-1-en-1-yl}phenyl)acrylamide], the “fold reduced activity compared with 4g” value in assay [3] (cell lines other than HeLa, LoVo and MCF-7) lay within 2 to 7 fold.

Turning to `C=C(Br)C(=O)Nc1cccc(/C=C/C(=O)Nc2ccc(OC)cc2)c1` [4i, 2-Bromo-N-(3-{(1E)-3-oxo-3-[(4-methoxyphenyl)amino]prop-1-en-1-yl}phenyl)-acrylamide], the “Concentration up to which tubulin assembly was not inhibited” value in assay [4] is > 20 µM. In [3] (para-methoxy), the “fold increase in antiproliferative activity relative to 4a” value is 7–15 fold.

As to `C=C(Br)C(=O)Nc1cccc(/C=C/C(=O)Nc2ccc(OC)c(OC)c2)c1` [4m, 2-Bromo-N-(3-{(1E)-3-oxo-3-[(3,4-dimethoxyphenyl)amino]prop-1-en-1-yl}phenyl)-acrylamide], the “fold increase in activity vs 4i, LoVo” value in assay [5] amounted to 3 fold. Further, the “fold increase in activity vs 4i, Jurkat” value in assay [6] worked out at 2 fold. In addition, in assay [4], the “Concentration up to which tubulin assembly was not inhibited” value is > 20 µM.

In the case of `C=C(Br)C(=O)Nc1cccc(/C=C/C(=O)Nc2cc(OC)c(OC)c(OC)c2)c1` [4o, 2-Bromo-N-(3-{(1E)-3-oxo-3-[(3,4,5-trimethoxyphenyl)amino]prop-1-en-1-yl}phenyl)-acrylamide], the “Concentration up to which tubulin assembly was not inhibited” value in assay [4] is > 20 µM. Also, the IC50 in [3] is 18 to 2300 nM.

As to `C=C(Br)C(=O)Nc1cccc(/C=C/C(=O)Nc2ccc(N3CCOCC3)cc2)c1` [4p, 2-Bromo-N-(3-{(1E)-3-oxo-3-[(4-morpholinophenyl)amino]prop-1-en-1-yl}phenyl)-acrylamide], in assay [7], the “fold lower toxicity in resting PBMC respect to Jurkat and CEM” value is 10–100 fold. Besides, the “Concentration up to which tubulin assembly was not inhibited” value in assay [4] was > 20 µM. Also, the “fold enhancement of antiproliferative activity relative to 4a” value in assay [3] (morpholin-4-yl, six of seven cell lines, exception CEM) is 8–100 fold. The “effect on microtubule network” value in assay [8] is listed as “not substantially modified”. Besides, the “effect on cell cycle progression” value in [9] is on record as “significant G2/M arrest”. In addition, the annexin-V positive cells entry in [10] is reported as “accumulation of annexin-V positive cells”. Besides, the “cell viability with z-VAD.fmk” value in assay [11] is “significantly increased cell viability”. In assay [12], the “Bak and Bax expression” value is on record as “remained practically unchanged”; the Mcl-1 expression result is “decreased”; the Bid expression entry was “nearly complete disappearance”. Also, in assay [13], the γH2A.X expression result was “induced this effect only after 48 h”. Besides, the “cell viability in the presence of antioxidants” value in [14] was “only the thiol-containing scavengers (NAC, GSH and DTT) significantly increased cell viability”. In addition, in assay [15], the “intracellular GSH content (CMFDA fluorescence)” value is listed as “remarkable decrease; also recorded: substantially reduced CMFDA fluorescence”.

In the case of `C=C(Br)C(=O)Nc1ccc(/C=C/C(=O)Nc2cc(OC)c(OC)c(OC)c2)cc1` [4r], in assay [7], the “fold lower toxicity in resting PBMC respect to Jurkat and CEM” value is reported as 10–100 fold. In addition, in assay [4], the “Concentration up to which tubulin assembly was not inhibited” value is > 20 µM. Also, in assay [8], the “effect on microtubule network” value is on record as “not substantially modified”. For the same compound, in [9], the “concentration at which rise in G2/M cells occurs (as low as)” value is 2 µM and the “effect on cell cycle progression” value is listed as “significant G2/M arrest”. The annexin-V positive cells entry in [10] is “accumulation of annexin-V positive cells”. For the same compound, the “cell viability with z-VAD.fmk” value in assay [11] was “significantly increased cell viability”. In addition, in assay [12], the “Bak and Bax expression” value is on record as “remained practically unchanged”; the Mcl-1 expression entry was “decreased”; the Bid expression entry is on record as “nearly complete disappearance”. Besides, the Bcl-2 expression result in [12] (24 and 48 h) is given as “decreased”. Besides, the γH2A.X expression result in [13] is “induced γH2A.X expression”. Besides, the “ROS production, H2DCFDA-positive cells” value in assay [16] (1–6 h, concentration-dependent) is “early but modest increase”. Moreover, in [16] (data not shown), the “ROS production, HE fluorescence (superoxide anion)” value is listed as “did not detect any increase”. Besides, the “mitochondrial depolarization, onset time” value in [17] was ≥ 12 h. Besides, the “cell viability in the presence of antioxidants” value in [14] is “only the thiol-containing scavengers (NAC, GSH and DTT) significantly increased cell viability”. Also, the “intracellular GSH content (CMFDA fluorescence)” value in assay [15] is recorded as “substantially reduced CMFDA fluorescence”.

Turning to `COc1cc(NC(=O)/C=C/c2cccc(N)c2)cc(OC)c1OC` [7o, (E)-3-(3-aminophenyl)-N-(3,4,5-trimethoxyphenyl)acryl-amide], the IC50 in assay [3] was 2810 to 63100 nM. The “fold less active than 4o” value in assay [3] (across seven cell lines) is listed as 30–700 fold.

In the case of `C=C(Br)C(=O)O` [α-bromoacrylic acid], the IC50 in assay [18] is > 120 µM.
